Data: ChEMBL document CHEMBL4043222, “Pyrrolizines: Design, synthesis, anticancer evaluation and investigation of the potential mechanism of action” (Bioorg Med Chem, 2017)
The source made the active and inactive calls. No cut-off for these calls is given here.

What was measured:
[1] = test system: A549; assay: Growth inhibition of human A549 cells by MTT assay; assay type: functional, cell-based
Outline: (§1)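 MTT viability. Cells seeded for 24 h, then exposed to compound for 48 h in DMEM/F-12 or DMEM with 5% FBS. Vehicle controls received matching DMSO. MTT added at 0.5 mg/mL for 3 h at 37 °C. Formazan dissolved in DMSO and absorbance read at 570 nm.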

[2] = target: T1, Prostaglandin G/H synthase 1 (Ovis aries, UniProt P05979); assay: Inhibition of ovine COX1 assessed as reduction in PGH2 formation by measuring PGF2alpha by colorimetric assay
T1 sequence (P05979 whole entry): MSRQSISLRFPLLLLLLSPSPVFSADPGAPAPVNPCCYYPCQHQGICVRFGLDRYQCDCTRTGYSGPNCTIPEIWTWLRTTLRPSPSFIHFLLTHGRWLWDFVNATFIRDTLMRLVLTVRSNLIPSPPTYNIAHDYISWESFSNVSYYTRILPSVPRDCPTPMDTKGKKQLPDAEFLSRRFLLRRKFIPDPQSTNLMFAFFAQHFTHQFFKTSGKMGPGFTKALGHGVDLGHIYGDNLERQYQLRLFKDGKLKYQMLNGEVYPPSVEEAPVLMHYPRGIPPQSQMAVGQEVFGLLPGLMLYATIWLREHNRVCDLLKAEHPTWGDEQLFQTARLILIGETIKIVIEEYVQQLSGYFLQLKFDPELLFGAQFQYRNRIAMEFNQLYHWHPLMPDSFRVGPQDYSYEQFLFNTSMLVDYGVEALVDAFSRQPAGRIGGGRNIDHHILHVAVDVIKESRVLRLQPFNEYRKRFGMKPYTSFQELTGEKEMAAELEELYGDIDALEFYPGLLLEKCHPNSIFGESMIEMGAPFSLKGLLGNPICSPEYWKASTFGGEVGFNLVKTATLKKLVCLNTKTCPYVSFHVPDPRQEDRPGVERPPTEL
Outline: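 Colorimetric COX inhibitor screening kit run per the manufacturer, using ovine COX-1. IC50 calculated from three determinations.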

[3] = test system: A549; assay: Induction of apoptosis in human A549 cells assessed as caspe-3/7 activation at 5 to 20 uM incubated for 24 hrs by Caspase-Glo 3/7 luminescence assay; assay type: functional, cell-based
Outline: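 A549 cells plated at 1 x 10^4 per well and allowed 24 h to settle. Medium removed, then compounds added for 24 h at 5, 10 and 20 μM. Vehicle controls received equivalent DMSO. Caspase-3/7 activity read by Caspase-Glo 3/7 luminescence (RLU). Mean ± S.D. (n = 5), experiment done 3 times. Compared with vehicle by one-way ANOVA with Dunnett's test.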

[4] = test system: Hep 3B2; assay: Growth inhibition of human Hep3B cells by MTT assay; assay type: functional, cell-based; outline: as §1
[5] = test system: MCF7; assay: Growth inhibition of human MCF7 cells by MTT assay; assay type: functional, cell-based; outline: as §1
[6] = test system: PC-3; assay: Anticancer activity against human PC3 cells; assay type: functional, cell-based
[7] = test system: MCF7; assay: Anticancer activity against human MCF7 cells; assay type: functional, cell-based

| Compound | IC50 [1] [µM] | IC50 [2] [µM] | IC50 [5] [µM] | IC50 [6] [µM] | IC50 [7] [µM] | Activity [3] | IC50 [4] [µM] |
| --- | --- | --- | --- | --- | --- | --- | --- |
| N#Cc1c(N=Cc2cccnc2)c(C(=O)Nc2ccc(Cl)cc2)n2c1CCC2 | 23 | 5.78 | 22.5 |  |  |  | 31.2 |
| Cc1ccc(NC(=O)c2c(N=Cc3ccco3)c(C#N)c3n2CCC3)cc1 | 29.4 | 9.23 | 16.1 |  |  |  | 24.4 |
| N#Cc1c(N=Cc2cccnc2)c(C(=O)Nc2ccccc2)n2c1CCC2 | 17.5 | 11.3 | 11.7 |  |  |  | 25.8 |

The next compounds have a lower IC50 [1] than those just listed; values first:

| IC50 [1] [µM] | IC50 [2] [µM] | IC50 [5] [µM] | IC50 [6] [µM] | IC50 [7] [µM] | Compound | Activity [3] | IC50 [4] [µM] |
| --- | --- | --- | --- | --- | --- | --- | --- |
| 7.11 | 7.98 | 5.77 |  |  | N#Cc1c(N=Cc2ccc3ccccc3c2)c(C(=O)Nc2ccccc2)n2c1CCC2 | Active | 10.2 |
| 11.2 | 10.6 | 9.82 |  |  | N#Cc1c(N=Cc2ccc3ccccc3c2)c(C(=O)Nc2ccc(Cl)cc2)n2c1CCC2 |  | 12.5 |
| 16.2 |  | 7.9 | 8.54 | 7.9 | N#Cc1c(/N=C/c2ccc([N+](=O)[O-])cc2)c(C(=O)Nc2cc(Cl)cc(Cl)c2)n2c1CCC2 |  | 14 |
| 11.4 | 10.4 | 5.35 |  |  | Cc1ccc(NC(=O)c2c(N=Cc3cccs3)c(C#N)c3n2CCC3)cc1 |  | 13.8 |
